Measurements from ChEMBL document CHEMBL3286116, “Synthesis, biological evaluation and structure-activity correlation study of a series of imidazol-based compounds as Candida albicans inhibitors” (Eur J Med Chem, 2014).
In brackets after ≈: the same amount, converted by molar mass.

Legend:
Format in all cases: functional
[1] = tested on: Candida albicans; experiment: Antifungal activity against Candida albicans PMC 1041R after 48 hrs by CLSI broth microdilution method
Summary of the method: (§1)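 Yeast CLSI broth microdilution (M27-A3). Compounds dissolved in DMSO at 100× the top test concentration, then diluted as serial two-fold dilutions in RPMI 1640 to final 0.125–64. Inoculum was 1.0–1.5 × 10^3 cells mL−1, incubated at 35 °C and read for growth at 48 h. MIC is the lowest concentration giving ≥50% growth inhibition versus growth control. Reported as the median of five replicates and as the geometric mean.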

[2] = tested on: Cryptococcus neoformans; experiment: Antifungal activity against Cryptococcus neoformans PMC 2103 after 72 hrs by CLSI broth microdilution method; conditions: PMC 2103, 72 h
Summary of the method: (§2)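 Cryptococcus neoformans tested by CLSI broth microdilution in RPMI 1640, with serial two-fold dilutions from DMSO stocks at 100× the top concentration, final 0.125–64. Inoculum was 1.0–1.5 × 10^3 cells mL−1 at 35 °C, with growth read at 72 h. MIC is the lowest concentration with ≥50% growth inhibition versus control. Median of five replicates, plus geometric mean.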

[3] = tested on: Candida albicans; experiment: Antifungal activity against Candida albicans ATCC 90028 after 48 hrs by CLSI broth microdilution method; conditions: ATCC 90028, 48 h; summary of the method: as §1
[4] = tested on: Nannizzia gypsea; experiment: Antifungal activity against Microsporum gypseum PMC 7331 after 72 hrs by CLSI broth microdilution method; conditions: PMC 7331, 72 h
Summary of the method: (§3)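 Dermatophytes tested by CLSI broth microdilution for filamentous fungi (M38-A2). Serial two-fold dilutions of DMSO-dissolved compound in RPMI 1640, final 0.125–64. Inoculum was 0.4–5 × 10^4 CFU mL−1, incubated at 35 °C and read at 72 h. MIC80 is the lowest concentration giving ≥80% growth inhibition versus growth control. Median of five replicates, plus geometric mean.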

[5] = tested on: Nakaseomyces glabratus; experiment: Antifungal activity against Candida glabrata PMC 0852R after 48 hrs by CLSI broth microdilution method; summary of the method: as §1
[6] = tested on: Nakaseomyces glabratus; experiment: Ratio of fluconazole MIC to compound MIC for Candida glabrata PMC 0851R after 48 hrs by CLSI broth microdilution method
[7] = tested on: Nakaseomyces glabratus; experiment: Ratio of fluconazole MIC to compound MIC for Candida glabrata PMC 0852R after 48 hrs by CLSI broth microdilution method
[8] = tested on: Candida albicans; experiment: Antifungal activity against Candida albicans PMC 1042R after 48 hrs by CLSI broth microdilution method; summary of the method: as §1
[9] = tested on: Nakaseomyces glabratus; experiment: Ratio of fluconazole MIC to compound MIC for Candida glabrata PMC 0850R after 48 hrs by CLSI broth microdilution method
[10] = tested on: Candida albicans; experiment: Ratio of fluconazole MIC to compound MIC for Candida albicans PMC 1041R after 48 hrs by CLSI broth microdilution method
[11] = tested on: Candida parapsilosis; experiment: Antifungal activity against Candida parapsilosis ATCC 22019 after 48 hrs by CLSI broth microdilution method; conditions: Lodderomyces parapsilosis, ATCC 22019, 48 h; summary of the method: as §1
[12] = tested on: Nannizzia gypsea; experiment: Antifungal activity against Microsporum gypseum DSM 3824 after 72 hrs by CLSI broth microdilution method; conditions: DSM 3824, 72 h; summary of the method: as §3
[13] = tested on: Trichophyton mentagrophytes; experiment: Antifungal activity against Trichophyton mentagrophytes PMC 6503 after 72 hrs by CLSI broth microdilution method; conditions: PMC 6503, 72 h; summary of the method: as §3
[14] = tested on: Trichophyton mentagrophytes; experiment: Antifungal activity against Trichophyton mentagrophytes PMC 6552 after 72 hrs by CLSI broth microdilution method; conditions: PMC 6552, 72 h; summary of the method: as §3
[15] = tested on: Candida albicans; experiment: Ratio of fluconazole MIC to compound MIC for Candida albicans PMC 1040R after 48 hrs by CLSI broth microdilution method
[16] = tested on: Cryptococcus neoformans; experiment: Antifungal activity against Cryptococcus neoformans DSM 11959 after 72 hrs by CLSI broth microdilution method; conditions: DSM 11959, 72 h; summary of the method: as §2
[17] = tested on: Nakaseomyces glabratus; experiment: Antifungal activity against Candida glabrata PMC 0851R after 48 hrs by CLSI broth microdilution method; summary of the method: as §1
[18] = tested on: Candida albicans; experiment: Antifungal activity against Candida albicans ATCC 20891 after 48 hrs by CLSI broth microdilution method; conditions: ATCC 20891, 48 h; summary of the method: as §1
[19] = tested on: Nakaseomyces glabratus; experiment: Antifungal activity against Candida glabrata PMC 0805 after 48 hrs by CLSI broth microdilution method; conditions: PMC 0805, 48 h; summary of the method: as §1
[20] = tested on: Candida albicans; experiment: Antifungal activity against Candida albicans PMC 1011 after 48 hrs by CLSI broth microdilution method; conditions: PMC 1011, 48 h; summary of the method: as §1
[21] = tested on: Cryptococcus neoformans; experiment: Antifungal activity against Cryptococcus neoformans PMC 2102 after 72 hrs by CLSI broth microdilution method; conditions: PMC 2102, 72 h; summary of the method: as §2
[22] = tested on: Candida parapsilosis; experiment: Antifungal activity against Candida parapsilosis DSM 11224 after 48 hrs by CLSI broth microdilution method; conditions: Lodderomyces parapsilosis, DSM 11224, 48 h; summary of the method: as §1
[23] = tested on: Pichia kudriavzevii; experiment: Antifungal activity against Candida krusei PMC 0613 after 48 hrs by CLSI broth microdilution method; conditions: PMC 0613, 48 h; summary of the method: as §1
[24] = tested on: Candida albicans; experiment: Antifungal activity against Candida albicans ATCC 24433 after 48 hrs by CLSI broth microdilution method; conditions: ATCC 24433, 48 h; summary of the method: as §1
[25] = tested on: Cryptococcus neoformans; experiment: Antifungal activity against Cryptococcus neoformans PMC 2107 after 72 hrs by CLSI broth microdilution method; conditions: PMC 2107, 72 h; summary of the method: as §2
[26] = tested on: Trichophyton mentagrophytes; experiment: Antifungal activity against Trichophyton mentagrophytes PMC 6531 after 72 hrs by CLSI broth microdilution method; conditions: PMC 6531, 72 h; summary of the method: as §3
[27] = tested on: Candida tropicalis; experiment: Antifungal activity against Candida tropicalis DSM 11953 after 48 hrs by CLSI broth microdilution method; conditions: DSM 11953, 48 h; summary of the method: as §1
[28] = tested on: Trichophyton mentagrophytes; experiment: Antifungal activity against Trichophyton mentagrophytes PMC 6515 after 72 hrs by CLSI broth microdilution method; conditions: PMC 6515, 72 h; summary of the method: as §3
[29] = tested on: Candida albicans; experiment: Ratio of fluconazole MIC to compound MIC for Candida albicans PMC 1042R after 48 hrs by CLSI broth microdilution method
[30] = tested on: Candida tropicalis; experiment: Antifungal activity against Candida tropicalis PMC 0910 after 48 hrs by CLSI broth microdilution method; conditions: PMC 0910, 48 h; summary of the method: as §1
[31] = tested on: Nakaseomyces glabratus; experiment: Antifungal activity against Candida glabrata PMC 0807 after 48 hrs by CLSI broth microdilution method; conditions: PMC 0807, 48 h; summary of the method: as §1
[32] = tested on: Pichia kudriavzevii; experiment: Antifungal activity against Candida krusei DSM 6128 after 48 hrs by CLSI broth microdilution method; conditions: DSM 6128, 48 h; summary of the method: as §1
[33] = tested on: Nakaseomyces glabratus; experiment: Antifungal activity against Candida glabrata PMC 0850R after 48 hrs by CLSI broth microdilution method; summary of the method: as §1
[34] = tested on: Trichophyton mentagrophytes; experiment: Antifungal activity against Trichophyton mentagrophytes PMC 6509 after 72 hrs by CLSI broth microdilution method; conditions: PMC 6509, 72 h; summary of the method: as §3
[35] = tested on: Nakaseomyces glabratus; experiment: Antifungal activity against Candida glabrata PMC 0853R after 48 hrs by CLSI broth microdilution method; summary of the method: as §1
[36] = tested on: Candida albicans; experiment: Antifungal activity against Candida albicans ATCC 3153 after 48 hrs by CLSI broth microdilution method; conditions: ATCC 3153, 48 h; summary of the method: as §1
[37] = tested on: Trichophyton mentagrophytes; experiment: Antifungal activity against Trichophyton mentagrophytes DSM 4870 after 72 hrs by CLSI broth microdilution method; conditions: DSM 4870, 72 h; summary of the method: as §3
[38] = tested on: Candida albicans; experiment: Antifungal activity against Candida albicans PMC 1040R after 48 hrs by CLSI broth microdilution method; summary of the method: as §1
[39] = tested on: Candida albicans; experiment: Antifungal activity against Candida albicans ATCC 10261 after 48 hrs by CLSI broth microdilution method; conditions: ATCC 10261, 48 h; summary of the method: as §1
[40] = tested on: Nannizzia gypsea; experiment: Antifungal activity against Microsporum gypseum PMC 7303 after 72 hrs by CLSI broth microdilution method; conditions: PMC 7303, 72 h; summary of the method: as §3
[41] = tested on: Nakaseomyces glabratus; experiment: Ratio of fluconazole MIC to compound MIC for Candida glabrata PMC 0853R after 48 hrs by CLSI broth microdilution method
[42] = tested on: Candida albicans; experiment: Antifungal activity against Candida albicans ATCC 10231 after 48 hrs by CLSI broth microdilution method; conditions: ATCC 10231, 48 h; summary of the method: as §1
[43] = tested on: Candida albicans; experiment: Antifungal activity against Candida albicans ATCC 76615 after 48 hrs by CLSI broth microdilution method; conditions: ATCC 76615, 48 h; summary of the method: as §1
[44] = tested on: Cryptococcus neoformans; experiment: Antifungal activity against Cryptococcus neoformans PMC 2115 after 72 hrs by CLSI broth microdilution method; conditions: PMC 2115, 72 h; summary of the method: as §2
[45] = tested on: Cryptococcus neoformans; experiment: Antifungal activity against Cryptococcus neoformans PMC 2136 after 72 hrs by CLSI broth microdilution method; conditions: PMC 2136, 72 h; summary of the method: as §2
[46] = tested on: Cryptococcus neoformans; experiment: Antifungal activity against Cryptococcus neoformans PMC 2123 after 72 hrs by CLSI broth microdilution method; conditions: PMC 2123, 72 h; summary of the method: as §2
[47] = tested on: Cryptococcus neoformans; experiment: Antifungal activity against Cryptococcus neoformans PMC 2111 after 72 hrs by CLSI broth microdilution method; conditions: PMC 2111, 72 h; summary of the method: as §2

MIC50 [1]: 0.5 µg/mL (≈ 0.962 µM)
MIC50 [2]: 0.06 µg/mL (≈ 0.115 µM)
MIC50 [3]: 0.125 µg/mL (≈ 0.24 µM)
MIC80 [4]: 4 µg/mL (≈ 7.69 µM)
MIC50 [5]: 2 µg/mL (≈ 3.85 µM)
MIC50 [8]: 1 µg/mL (≈ 1.92 µM)
MIC50 [11]: 0.125 µg/mL (≈ 0.24 µM)
MIC80 [12]: 2 µg/mL (≈ 3.85 µM)
MIC80 [13]: 4 µg/mL (≈ 7.69 µM)
MIC80 [14]: 2 µg/mL (≈ 3.85 µM)
MIC50 [16]: 0.125 µg/mL (≈ 0.24 µM)
MIC50 [17]: 64 µg/mL (≈ 123 µM)
MIC50 [18]: 0.0625 µg/mL (≈ 0.12 µM)
MIC50 [19]: 0.0625 µg/mL (≈ 0.12 µM)
MIC50 [20]: 0.0625 µg/mL (≈ 0.12 µM)
MIC50 [21]: 0.25 µg/mL (≈ 0.481 µM)
MIC50 [22]: 0.0625 µg/mL (≈ 0.12 µM)
MIC50 [23]: 0.0625 µg/mL (≈ 0.12 µM)
MIC50 [24]: 0.5 µg/mL (≈ 0.962 µM)
MIC50 [25]: 0.25 µg/mL (≈ 0.481 µM)
MIC80 [26]: 4 µg/mL (≈ 7.69 µM)
MIC50 [27]: 0.25 µg/mL (≈ 0.481 µM)
MIC80 [28]: 4 µg/mL (≈ 7.69 µM)
MIC50 [30]: 2 µg/mL (≈ 3.85 µM)
MIC50 [31]: 0.25 µg/mL (≈ 0.481 µM)
MIC50 [32]: 0.5 µg/mL (≈ 0.962 µM)
MIC50 [33]: 0.25 µg/mL (≈ 0.481 µM)
MIC80 [34]: 4 µg/mL (≈ 7.69 µM)
MIC50 [35]: 2 µg/mL (≈ 3.85 µM)
MIC50 [36]: 0.5 µg/mL (≈ 0.962 µM)
MIC80 [37]: 4 µg/mL (≈ 7.69 µM)
MIC50 [38]: 64 µg/mL (≈ 123 µM)
MIC50 [39]: 0.125 µg/mL (≈ 0.24 µM)
MIC80 [40]: 2 µg/mL (≈ 3.85 µM)
MIC50 [42]: 0.25 µg/mL (≈ 0.481 µM)
MIC50 [43]: 0.5 µg/mL (≈ 0.962 µM)
MIC50 [44]: 0.25 µg/mL (≈ 0.481 µM)
MIC50 [45]: 0.0625 µg/mL (≈ 0.12 µM)
MIC50 [46]: 0.25 µg/mL (≈ 0.481 µM)
MIC50 [47]: 0.5 µg/mL (≈ 0.962 µM)
Structure (SMILES): O=C(Nc1ccc(N2CCN(c3ccc(Cl)cc3)CC2)cc1)O[C@@H](Cn1ccnc1)c1ccc(F)cc1
Ratio [6]: 15
Ratio [7]: 15
Ratio [9]: 15
Ratio [10]: 15
Ratio [15]: 15
Ratio [29]: 15
Ratio [41]: 15
